Test results taken from ChEMBL document CHEMBL1125825, “Hydrophobicity parameters for platinum complexes” (J Med Chem, 1991).

How the values were obtained:
[1] = Partition coefficient (logP); type: physicochemical; conditions: octanol/water
Outline: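 Octanol/water shake-flask partitioning used equal phase volumes shaken at 300 agitations/min at 37 °C. Phases were separated at various times, and Pt in each phase was measured by graphite-furnace atomic absorption. P is the octanol Pt concentration divided by the aqueous Pt concentration, reported as log P, with the mean ± range of 6-10 independent experiments.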

[2] = species: Mus musculus; assay: Median survival time of treated mice with respect to untreated controls.; type: functional, organism-based
Outline: (§1)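 P388 murine leukemia model in female DBA/2 mice given 10^6 cells on day 0. A single treatment was given on day 1 with the platinum complex freshly dissolved in 0.4% Klucel. T/C is the median survival time of treated mice relative to untreated controls.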

[3] = tested on: P388; assay: Optimal dose evaluated for antitumor activity against P388 murine leukemia cells in female DBA/2 mice.; type: functional, cell-based; conditions: Mus musculus; outline: as §1

Row | logP [1] | Substance | T/C [2] | Optimal dose [3]
1 | -2.19 | CISPLATIN [listing 1 of 2 here] |  | 
2 |  | CISPLATIN [listing 2 of 2 here] | 200% | 27 µmol/kg
3 | -3.36 | cis-di-amonium, di-nitarte platinum (II) [listing 1 of 2 here] |  | 
4 |  | cis-di-amonium, di-nitarte platinum (II) [listing 2 of 2 here] | 123% | 3.5 µmol/kg
5 | 0.36 | cis-di-cyclobutyleamino,di-chloro platinum (II) [listing 1 of 2 here] |  | 
6 |  | cis-di-cyclobutyleamino,di-chloro platinum (II) [listing 2 of 2 here] | 199% | 147 µmol/kg
7 | -0.35 | cis-di-cycloheptylamino,di-nitrate platinum (II) [listing 1 of 2 here] |  | 
8 |  | cis-di-cycloheptylamino,di-nitrate platinum (II) [listing 2 of 2 here] | 133% | 92 µmol/kg
9 | -0.91 | cis-di-cyclohexylamino,di-nitrate platinum (II) [listing 1 of 2 here] |  | 
10 |  | cis-di-cyclohexylamino,di-nitrate platinum (II) [listing 2 of 2 here] | 173% | 97 µmol/kg
11 | 0.81 | cis-di-cyclopentylamino, dichloro platinum (II) [listing 1 of 2 here] |  | 
12 |  | cis-di-cyclopentylamino, dichloro platinum (II) [listing 2 of 2 here] | 172% | 572 µmol/kg
13 | -1.14 | cis-di-cyclopentyleamino,di-nitrate platinum (II) [listing 1 of 2 here] |  | 
14 |  | cis-di-cyclopentyleamino,di-nitrate platinum (II) [listing 2 of 2 here] | 193% | 51 µmol/kg
15 | -0.32 | cis-di-isopropyleamino,dichloro platinum (II) |  | 
16 | -3.28 | cis-di-methylamino, di-nitrate platinum (II) [listing 1 of 2 here] |  | 
17 |  | cis-di-methylamino, di-nitrate platinum (II) [listing 2 of 2 here] | 161% | 26 µmol/kg
18 | -1.68 | cis-di-methylamino,di-chloro platinum (II) [listing 1 of 2 here] |  | 
19 |  | cis-di-methylamino,di-chloro platinum (II) [listing 2 of 2 here] | 175% | 76 µmol/kg
20 | -1.41 | cis-di-pyridinium (4-acetyle),di-nitrate platinum (II) |  | 
21 | -1.06 | cis-di-pyridinium (4-chloro),di-nitrate platinum (II) [listing 1 of 2 here] |  | 
22 |  | cis-di-pyridinium (4-chloro),di-nitrate platinum (II) [listing 2 of 2 here] | 130% | 183 µmol/kg
23 | -0.83 | cis-di-pyridinium (4-diaminomethane),di-nitrate platinum (II) [listing 1 of 2 here] |  | 
24 |  | cis-di-pyridinium (4-diaminomethane),di-nitrate platinum (II) [listing 2 of 2 here] | 110% | 495 µmol/kg
25 | -2.13 | cis-di-pyridinium (4-methanol),di-nitrate platinum (II) |  | 
26 | -1.59 | cis-di-pyridinium,dinitrate platinum (II) [listing 1 of 2 here] |  | 
27 |  | cis-di-pyridinium,dinitrate platinum (II) [listing 2 of 2 here] | 125% | 105 µmol/kg
